# From PubChem BioAssay
# Runt-SMMHC FRET – inhibitors of human RUNX1 Runt domain binding to CBFb-SMMHC; AID 1434; Cerulean-Runt/Venus-CBFb-SMMHC FRET ratio 530/480, 1 h; Q01196+Q13951; inhibition, % at 20 µM; actives 0.74% (n = 220,000);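 active = mean inhibition across duplicate retests at 20 µM reaching about 50%, limit read from the data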;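 note: 0% = DMSO wells and 100% = wells with excess untagged CBFb-SMMHC; inhibitors lower the FRET ratio by blocking Runt binding to CBFb-SMMHC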
# Hck Nef HTS – human Hck-Nef kinase inhibition; P08631; Recombinant Hck-YEEI plus Nef, Z-Lyte FRET kinase assay; inhibition, % at 20 µM; actives 0.68% (n = 220,000); AID 463187;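 active = Hck-Nef kinase inhibition above about 50%, limit read from the data; inactive = inhibition below that limit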;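 note: 0% = DMSO with Hck plus Nef and 100% = Hck alone without Nef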
# Target sequence (P08631 whole entry, looked up): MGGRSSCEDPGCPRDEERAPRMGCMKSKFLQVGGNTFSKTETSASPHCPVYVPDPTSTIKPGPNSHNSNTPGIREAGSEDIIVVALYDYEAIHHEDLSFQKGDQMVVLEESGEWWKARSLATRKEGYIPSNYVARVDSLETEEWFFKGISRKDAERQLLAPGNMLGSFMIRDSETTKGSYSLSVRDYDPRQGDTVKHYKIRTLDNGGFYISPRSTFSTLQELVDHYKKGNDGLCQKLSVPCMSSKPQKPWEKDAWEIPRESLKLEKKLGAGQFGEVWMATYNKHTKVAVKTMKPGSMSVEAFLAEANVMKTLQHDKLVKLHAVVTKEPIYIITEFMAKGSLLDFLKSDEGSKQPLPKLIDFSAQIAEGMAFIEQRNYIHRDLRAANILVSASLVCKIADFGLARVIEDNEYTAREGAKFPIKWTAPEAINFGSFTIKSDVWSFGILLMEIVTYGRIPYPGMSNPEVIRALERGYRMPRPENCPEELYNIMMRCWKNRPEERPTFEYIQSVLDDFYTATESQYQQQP
# RanGTP-Impb inh – disruptors of Ran-importin-beta complex formation – biochemical, FRET, CFP-Ran, YFP-importin-beta, homogeneous, primary screen. AID 2216. actives 1.1% (n = 300,000). inhibition, % (no concentration beside the values). cell-free CFP-Ran/YFP-importin-beta FRET ratio;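 active = more than half of the replicate wells show a fall in the fluorescence ratio signal beyond about 16%, limit read from the data, passing the limit was not always enough; inconclusive = exactly half of the replicate wells pass the set limit; inactive = fewer than half of replicates pass the limit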;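 note: 0% = DMSO wells and 100% = Ran loaded with GDP instead of GTP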
# Runt-CBFb FRET – blocks binding of human RUNX1 Runt domain to CBFb. Q01196+Q13951. Cerulean-Runt/Venus-CBFb FRET ratio 530/480, 1 h. inhibition, % at 20 µM. actives 0.46% (n = 220,000);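 active = inhibition over about 50% at 20 µM in the single-dose screen, limit read from the data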;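 note: 0% = DMSO wells and 100% = excess unlabeled CBFb competitor control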
#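 Assay system: Cerulean-tagged RUNX1 Runt domain (FRET donor) fusion protein / Amount: 100 nM each of Venus-CBFb and Cerulean-Runt domain / Medium: Tris buffer pH 7.5 with salts and BSA / Also added: Venus-CBFb 100 nM / Schedule: 1 h complex formation plus 1 h compound treatment, room temperature / Signal: FRET fluorescence / Read-out: loss of energy transfer signal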
# Hck Nef conf – confirmation of Hck-Nef kinase inhibitors; shares compounds with Hck Nef HTS; Recombinant Hck-YEEI:Nef, Z-Lyte FRET kinase assay; calls only at 10 µM; actives 28% (n = 1,300); AID 463188;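 active = average inhibition of at least 50%, with Z-scores no higher than 3 in both the phospho-tyrosine peptide and fluorescence counterscreens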
# * hit, by the source's call; i = inactive; ? = inconclusive; . = no result given; + = active, no number. Hits are enriched below; roughly 1.9% of the tested compounds scored in any of these assays.
SMILES,Runt-SMMHC FRET,Hck Nef HTS,RanGTP-Impb inh,Runt-CBFb FRET,Hck Nef conf
Cc1ccc(N2C(=O)NC(=O)/C(=C\C=C\c3ccco3)C2=O)cc1C,-36,68*,-7,7,i
Cc1ccc2c(c1)N(C(=O)CCC(=O)N1CCC3(CC1)OCCO3)CCO2,.,.,1,.,.
COc1ccc(OC)c(N2C(=O)NC(=O)/C(=C/c3ccc([N+](=O)[O-])s3)C2=O)c1,11,89*,1,19,i
O=c1oc2ccccc2c(O)c1C(c1ccc([N+](=O)[O-])cc1)c1c(O)c2ccccc2oc1=O,10,73*,-2,16,+
O=C1NC(=O)C(=Cc2coc3ccc(O)cc3c2=O)C(=O)N1,-9,78*,-2,7,+
Cc1ccc(N2C(=O)NC(=O)/C(=C\C=C\c3ccco3)C2=O)cc1,-34,29,3,11,.
Cc1nc2ccccc2c(=O)n1-c1cccc([N+](=O)[O-])c1,.,.,-5,.,.
CN1C(=O)C(=Cc2cn(CC#N)c3ccccc23)C(=O)N(C)C1=O,.,.,-1,.,.
CN1C(=O)NC(=O)/C(=C\C=C\c2ccccc2[N+](=O)[O-])C1=O,26,93*,.,15,i
C=CCN1C(=O)NC(=O)/C(=C/C=C/c2ccccc2)C1=O,34,51*,3,25,i
Cc1ccccc1NC(=O)NCCN1CC1,0,11,5,1,.
CC(C)c1ccccc1OCC(=O)N1CCCN(C)CC1,.,.,-3,.,.
O=C1NC(=O)N(Cc2ccccc2)C(=O)/C1=C\C=C\c1ccco1,13,59*,?,14,i
CCOC(=O)c1c(C)n(CCOC)c2ccc(O)cc12,0,2,-1,0,.
CCCN(CC1CC1)CC(O)c1ccccc1 (stereo not given),.,.,-2,.,.
O=Cc1c(C(=O)O)n(Cc2ccccc2F)c2ccccc12,.,.,-4,.,.
Cc1cccc(C)c1OC(=O)Cc1ccccc1,1,27,0,-1,.
CN1C(=O)/C(=C/C=C/c2ccco2)C(=O)NC1=S,8,54*,-5,18,i
CN(C)c1ccc(/C=C/C=C2/C(=O)NC(=O)N(c3ccccc3)C2=O)cc1,14,57*,6,16,i
COc1cccc(CCNCc2ccc(SC)cc2)c1,2,1,-1,0,.
Cc1cccc(N2C(=O)/C(=C/c3ccc(CN(CCC#N)S(C)(=O)=O)o3)C(=O)NC2=S)c1,-2,53*,-2,8,i
COCCNC(=O)c1c(N)n(CCC(C)C)c2nc3ccccc3nc12,59*,64*,82*,43,i
O=c1[nH]c(=O)n(-c2cccc3ccccc23)c(O)c1/C=N/N1CCCCC1,5,24,4,-1,.
N#CC(C#N)=NNc1ccc(S(N)(=O)=O)cc1,2,52*,-5,-4,+
O=C1NC(=O)N(c2ccc(Cl)cc2)C(=O)/C1=C\c1ccc(Sc2nc3ccccc3[nH]2)o1,1,57*,5,13,i
SMILES,Runt-SMMHC FRET,Hck Nef HTS,RanGTP-Impb inh,Runt-CBFb FRET,Hck Nef conf
CC1CCN(C(=O)CCl)CC1,0,-23,2,-2,.
O=c1c2ccccc2nc(-c2ccccc2)n1-c1ccccc1,3,3,-1,0,.
O=C1NC(=S)N(C2CC2)C(=O)/C1=C/c1ccc2c(c1)CCN2CCCCl,1,24,1,8,.
NC1=Nc2ccccc2Oc2ccccc21,1,0,-6,-2,.
Cc1cc(/C=C2\C(=O)NC(=O)N(Cc3ccco3)C2=O)c(C)n1-c1ccc(C(=O)O)cc1,-13,50*,5,-5,i
CN1C(=O)C(=Cc2coc3ccccc3c2=O)C(=O)N(C)C1=O,-1,81*,-2,0,+
O=C1NC(=S)N(c2ccc(F)cc2)C(=O)/C1=C\c1ccoc1,5,79*,.,11,+
CCCCCn1c(=O)c(C(=O)NCc2ccco2)c(O)c2ccccc21,3,21,1,1,.
Cc1ccc(C2(O)CN3CCC2CC3)cc1 (stereo not given),.,.,1,.,.
COc1ccc(Cn2c(N)c(C(=O)NCc3ccco3)c3nc4ccccc4nc32)cc1OC,57*,62*,.,17,i
Cc1cc(C=C2C(=O)NC(=S)NC2=O)c(C)n1C1CCCC1,9,71*,2,15,i
C=CCNC(=O)c1c(N)n(CCN2CCOCC2)c2nc3ccccc3nc12,44,50*,80*,81*,.
CCCCC(=O)N/N=C/c1c(O)n(CCc2ccc(OC)c(OC)c2)c(=O)[nH]c1=O,4,78*,-1,-3,i
C/C(=N\N1CCCCCC1)c1c(O)n(-c2ccccc2C)c(=O)[nH]c1=O,0,-5,-2,-2,.
O=C(Cn1cc(C=C2C(=O)NC(=O)NC2=O)c2ccccc21)NCC1CCCO1 (stereo not given),.,.,5,.,.
O=C1NC(=O)C(=Cc2ccc(OCCOc3ccc([N+](=O)[O-])cc3)cc2)C(=O)N1,-4,63*,1,6,i
COC(=O)C1=C(c2cc3ccccc3s2)C[C@@H]2CC[C@H]1N2C(=O)NC1CCCCC1,.,.,1,.,.
